ChEMBL document CHEMBL3044673, “Design, synthesis and insecticidal activity of novel phenylpyrazoles containing a 2,2,2-trichloro-1-alkoxyethyl moiety” (2010)

Legend:
Type in all cases: functional
Plutella xylostella [1] = assay: Insecticidal activity against Plutella xylostella (diamondback moth) grown on compound pre-treated fresh cabbage leaves assessed as insect mortality at 5 mg/kg measured 3 days post compound treatment by leaf-dip method; settings: Plutella xylostella
Procedure, shortened: (§1)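 Leaf-dip stomach-toxicity assay on laboratory-reared diamondback moth. Test solutions came from a 200 mg L^-1 stock in dimethylformamide, diluted with water containing TW-20. Control leaves were treated with water and dimethylformamide. Tests were held at 25±1 °C, percentage mortality was scored 3 days after treatment, and each treatment was run three times.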

Plutella xylostella [2] = assay: Insecticidal activity against Plutella xylostella (diamondback moth) grown on compound pre-treated fresh cabbage leaves assessed as insect mortality at 10 mg/kg measured 3 days post compound treatment by leaf-dip method; settings: Plutella xylostella; procedure, shortened: as §1
Plutella xylostella [3] = assay: Insecticidal activity against Plutella xylostella (diamondback moth) grown on compound pre-treated fresh cabbage leaves assessed as insect mortality at 25 mg/kg measured 3 days post compound treatment by leaf-dip method; settings: Plutella xylostella; procedure, shortened: as §1
Plutella xylostella [4] = assay: Insecticidal activity against Plutella xylostella (diamondback moth) grown on compound pre-treated fresh cabbage leaves assessed as insect mortality at 50 mg/kg measured 3 days post compound treatment by leaf-dip method; procedure, shortened: as §1
Plutella xylostella [5] = assay: Insecticidal activity against Plutella xylostella (diamondback moth) grown on compound pre-treated fresh cabbage leaves assessed as insect mortality at 100 mg/kg measured 3 days post compound treatment by leaf-dip method; procedure, shortened: as §1
Plutella xylostella [6] = assay: Insecticidal activity against Plutella xylostella (diamondback moth) grown on compound pre-treated fresh cabbage leaves assessed as insect mortality at 200 mg/kg measured 3 days post compound treatment by leaf-dip method; procedure, shortened: as §1
Culex pipiens pallens [7] = assay: Insecticidal activity against Culex pipiens pallens (mosquito) assessed as insect mortality at 50 ug/kg measured 1 day post compound treatment; settings: 24 h
Procedure, shortened: (§2)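 Fourth-instar Culex pipiens pallens larvae, 20 per test, were laboratory-reared and placed in 100 mL of test solution made by adding 1 mL of compound dilution to 99 mL of water. Tests were held at 25±1 °C, percentage mortality was scored 1 day after treatment, and each test was run three times.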

Culex pipiens pallens [8] = assay: Insecticidal activity against Culex pipiens pallens (mosquito) assessed as insect mortality at 100 ug/kg measured 1 day post compound treatment; settings: Culex pipiens, 24 h; procedure, shortened: as §2
Aphis craccivora [9] = assay: Insecticidal activity against Aphis craccivora (cowpea aphid) infested tender soybean shoots exposed to 5 mg/kg test compound solution assessed as insect mortality measured 24 hr post compound treatment; settings: Aphis craccivora, 24 h
Procedure, shortened: (§3)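 Soybean tender shoots carrying 60 aphids were dipped in test solutions. Solutions were made from a 200 mg L^-1 stock in dimethylformamide, diluted with water containing TW-20. Insects were laboratory-reared, tests were held at 25±1 °C, and mortality was scored.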

Aphis craccivora [10] = assay: Insecticidal activity against Aphis craccivora (cowpea aphid) infested tender soybean shoots exposed to 10 mg/kg test compound solution assessed as insect mortality measured 24 hr post compound treatment; settings: Aphis craccivora, 24 h; procedure, shortened: as §3
Aphis craccivora [11] = assay: Insecticidal activity against Aphis craccivora (cowpea aphid) infested tender soybean shoots exposed to 25 mg/kg test compound solution assessed as insect mortality measured 24 hr post compound treatment; procedure, shortened: as §3
Aphis craccivora [12] = assay: Insecticidal activity against Aphis craccivora (cowpea aphid) infested tender soybean shoots exposed to 50 mg/kg test compound solution assessed as insect mortality measured 24 hr post compound treatment; procedure, shortened: as §3
Aphis craccivora [13] = assay: Insecticidal activity against Aphis craccivora (cowpea aphid) infested tender soybean shoots exposed to 100 mg/kg test compound solution assessed as insect mortality measured 24 hr post compound treatment; procedure, shortened: as §3
Aphis craccivora [14] = assay: Insecticidal activity against Aphis craccivora (cowpea aphid) infested tender soybean shoots exposed to 200 mg/kg test compound solution assessed as insect mortality measured 24 hr post compound treatment; procedure, shortened: as §3
Aphis craccivora [15] = assay: Insecticidal activity against Aphis craccivora (cowpea aphid) infested tender soybean shoots exposed to 2.5 mg/kg test compound solution assessed as insect mortality measured 24 hr post compound treatment; settings: Aphis craccivora, 24 h; procedure, shortened: as §3
Plutella xylostella [16] = assay: Insecticidal activity against Plutella xylostella (diamondback moth) grown on compound pre-treated fresh cabbage leaves assessed as insect mortality at 2.5 mg/kg measured 3 days post compound treatment by leaf-dip method; procedure, shortened: as §1
Culex pipiens pallens [17] = assay: Insecticidal activity against Culex pipiens pallens (mosquito) assessed as insect mortality at 25 ug/kg measured 1 day post compound treatment; settings: 24 h; procedure, shortened: as §2
Culex pipiens pallens [18] = assay: Insecticidal activity against Culex pipiens pallens (mosquito) assessed as insect mortality at 5 ug/kg measured 1 day post compound treatment; settings: 24 h; procedure, shortened: as §2
Culex pipiens pallens [19] = assay: Insecticidal activity against Culex pipiens pallens (mosquito) assessed as insect mortality at 10 ug/kg measured 1 day post compound treatment; settings: 24 h; procedure, shortened: as §2

SMILES: CC[S+]([O-])c1c(C#N)nn(-c2c(Cl)cc(C(F)(F)F)cc2Cl)c1NC(OCCCl)C(Cl)(Cl)Cl (stereo not drawn)
- mortality at 5 mg/kg (Plutella xylostella [1]): 0%
- mortality at 10 mg/kg (Plutella xylostella [2]): 32%
- mortality at 25 mg/kg (Plutella xylostella [3]): 46%
- mortality at 50 mg/kg (Plutella xylostella [4]): 100%
- mortality at 100 mg/kg (Plutella xylostella [5]): 100%
- mortality at 200 mg/kg (Plutella xylostella [6]): 100%
- mortality at 0.05 mg/kg (Culex pipiens pallens [7]): 0%
- mortality at 0.1 mg/kg (Culex pipiens pallens [8]): 100%
- mortality at 5 mg/kg (Aphis craccivora [9]): 0%
- mortality at 10 mg/kg (Aphis craccivora [10]): 48%
- mortality at 25 mg/kg (Aphis craccivora [11]): 100%
- mortality at 50 mg/kg (Aphis craccivora [12]): 100%
- mortality at 100 mg/kg (Aphis craccivora [13]): 100%
- mortality at 200 mg/kg (Aphis craccivora [14]): 100%

SMILES: CC[S+]([O-])c1c(C#N)nn(-c2c(Cl)cc(C(F)(F)F)cc2Cl)c1NC(OCCF)C(Cl)(Cl)Cl (stereo not drawn)
- mortality at 5 mg/kg (Plutella xylostella [1]): 0%
- mortality at 10 mg/kg (Plutella xylostella [2]): 30%
- mortality at 25 mg/kg (Plutella xylostella [3]): 46%
- mortality at 50 mg/kg (Plutella xylostella [4]): 91%
- mortality at 100 mg/kg (Plutella xylostella [5]): 100%
- mortality at 200 mg/kg (Plutella xylostella [6]): 100%
- mortality at 0.05 mg/kg (Culex pipiens pallens [7]): 20%
- mortality at 0.1 mg/kg (Culex pipiens pallens [8]): 100%
- mortality at 2.5 mg/kg (Aphis craccivora [15]): 43%
- mortality at 5 mg/kg (Aphis craccivora [9]): 73%
- mortality at 10 mg/kg (Aphis craccivora [10]): 100%
- mortality at 25 mg/kg (Aphis craccivora [11]): 100%
- mortality at 50 mg/kg (Aphis craccivora [12]): 100%
- mortality at 100 mg/kg (Aphis craccivora [13]): 100%
- mortality at 200 mg/kg (Aphis craccivora [14]): 100%

SMILES: CCOC(Nc1c([S+]([O-])CC)c(C#N)nn1-c1c(Cl)cc(C(F)(F)F)cc1Cl)C(Cl)(Cl)Cl (stereo not drawn)
- mortality at 2.5 mg/kg (Plutella xylostella [16]): 0%
- mortality at 5 mg/kg (Plutella xylostella [1]): 29%
- mortality at 10 mg/kg (Plutella xylostella [2]): 72%
- mortality at 25 mg/kg (Plutella xylostella [3]): 100%
- mortality at 50 mg/kg (Plutella xylostella [4]): 100%
- mortality at 100 mg/kg (Plutella xylostella [5]): 100%
- mortality at 200 mg/kg (Plutella xylostella [6]): 100%
- mortality at 0.025 mg/kg (Culex pipiens pallens [17]): 40%
- mortality at 0.05 mg/kg (Culex pipiens pallens [7]): 100%
- mortality at 0.1 mg/kg (Culex pipiens pallens [8]): 100%
- mortality at 2.5 mg/kg (Aphis craccivora [15]): 0%
- mortality at 5 mg/kg (Aphis craccivora [9]): 81%
- mortality at 10 mg/kg (Aphis craccivora [10]): 100%
- mortality at 25 mg/kg (Aphis craccivora [11]): 100%
- mortality at 50 mg/kg (Aphis craccivora [12]): 100%
- mortality at 100 mg/kg (Aphis craccivora [13]): 100%
- mortality at 200 mg/kg (Aphis craccivora [14]): 100%

SMILES: CC[S+]([O-])c1c(C#N)nn(-c2c(Cl)cc(C(F)(F)F)cc2Cl)c1NC(OC)C(Cl)(Cl)Cl (stereo not drawn)
- mortality at 10 mg/kg (Plutella xylostella [2]): 0%
- mortality at 25 mg/kg (Plutella xylostella [3]): 31%
- mortality at 50 mg/kg (Plutella xylostella [4]): 86%
- mortality at 100 mg/kg (Plutella xylostella [5]): 100%
- mortality at 200 mg/kg (Plutella xylostella [6]): 100%
- mortality at 0.025 mg/kg (Culex pipiens pallens [17]): 0%
- mortality at 0.05 mg/kg (Culex pipiens pallens [7]): 100%
- mortality at 0.1 mg/kg (Culex pipiens pallens [8]): 100%
- mortality at 2.5 mg/kg (Aphis craccivora [15]): 0%
- mortality at 5 mg/kg (Aphis craccivora [9]): 76%
- mortality at 10 mg/kg (Aphis craccivora [10]): 87%
- mortality at 25 mg/kg (Aphis craccivora [11]): 96%
- mortality at 50 mg/kg (Aphis craccivora [12]): 100%
- mortality at 100 mg/kg (Aphis craccivora [13]): 100%
- mortality at 200 mg/kg (Aphis craccivora [14]): 100%

SMILES: CCOC(Nc1c([S+](C)[O-])c(C#N)nn1-c1c(Cl)cc(C(F)(F)F)cc1Cl)C(Cl)(Cl)Cl (stereo not drawn)
- mortality at 2.5 mg/kg (Plutella xylostella [16]): 0%
- mortality at 5 mg/kg (Plutella xylostella [1]): 63%
- mortality at 10 mg/kg (Plutella xylostella [2]): 85%
- mortality at 25 mg/kg (Plutella xylostella [3]): 100%
- mortality at 50 mg/kg (Plutella xylostella [4]): 100%
- mortality at 100 mg/kg (Plutella xylostella [5]): 100%
- mortality at 200 mg/kg (Plutella xylostella [6]): 100%
- mortality at 0.025 mg/kg (Culex pipiens pallens [17]): 30%
- mortality at 0.05 mg/kg (Culex pipiens pallens [7]): 100%
- mortality at 0.1 mg/kg (Culex pipiens pallens [8]): 100%
- mortality at 2.5 mg/kg (Aphis craccivora [15]): 0%
- mortality at 5 mg/kg (Aphis craccivora [9]): 63%
- mortality at 10 mg/kg (Aphis craccivora [10]): 85%
- mortality at 25 mg/kg (Aphis craccivora [11]): 100%
- mortality at 50 mg/kg (Aphis craccivora [12]): 100%
- mortality at 100 mg/kg (Aphis craccivora [13]): 100%
- mortality at 200 mg/kg (Aphis craccivora [14]): 100%

SMILES: CCCOC(Nc1c(SCC)c(C#N)nn1-c1c(Cl)cc(C(F)(F)F)cc1Cl)C(Cl)(Cl)Cl (stereo not drawn)
- mortality at 10 mg/kg (Plutella xylostella [2]): 17%
- mortality at 25 mg/kg (Plutella xylostella [3]): 58%
- mortality at 50 mg/kg (Plutella xylostella [4]): 89%
- mortality at 100 mg/kg (Plutella xylostella [5]): 100%
- mortality at 200 mg/kg (Plutella xylostella [6]): 100%
- mortality at 0.005 mg/kg (Culex pipiens pallens [18]): 50%
- mortality at 0.01 mg/kg (Culex pipiens pallens [19]): 100%
- mortality at 0.025 mg/kg (Culex pipiens pallens [17]): 100%
- mortality at 0.05 mg/kg (Culex pipiens pallens [7]): 100%
- mortality at 0.1 mg/kg (Culex pipiens pallens [8]): 100%
- mortality at 10 mg/kg (Aphis craccivora [10]): 0%
- mortality at 25 mg/kg (Aphis craccivora [11]): 53%
- mortality at 50 mg/kg (Aphis craccivora [12]): 85%
- mortality at 100 mg/kg (Aphis craccivora [13]): 90%
- mortality at 200 mg/kg (Aphis craccivora [14]): 95%
